What all share (format): nucleic-acid assay
The subject of experiment [1] is Nucleic Acid. Put plainly: Binding affinity to 5'-GCTAAAAAGAGAGAGAGATCG-3'/5'- CGATCTCTCTCTCTTTTTAGC-3' double stranded DNA assessed as melting temperature at 1.5 uM in sodium phosphate buffer at pH 7 by UV spectrophotometric analysis. An outline of the steps: (§1)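 UV melting of triplexes between each modified TFO and the 21-bp duplex target, in 7 mM sodium phosphate buffer (pH 7.0), 140 mM KCl and 10 mM MgCl₂. Each oligonucleotide at 1.5 µM final. Absorbance followed at 260 nm from 5 °C to 85 °C, scanned at 0.5 °C/min, to give Tm.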

For experiment [2], the system named is Nucleic Acid. Put plainly: Binding affinity to5'-GCTAAAAAGACAGAGAGATCG-3'/5'- CGATCTCTCTGTCTTTTTAGC-3' double stranded DNA assessed as melting temperature at 1.5 uM in sodium phosphate buffer at pH 7 by UV spectrophotometric analysis. The gist of the method:
as §1

Experiment [3] has as its system Nucleic Acid. Put plainly: Binding affinity to 5'-GCTAAAAAGATAGAGAGATCG-3'/5'- CGATCTCTCTATCTTTTTAGC-3' double stranded DNA assessed as melting temperature at 1.5 uM in sodium phosphate buffer at pH 7 by UV spectrophotometric analysis. An outline of the steps:
as §1

Experiment [4] relates to Nucleic Acid. Put plainly: Binding affinity to 5'-GCTAAAAAGAAAGAGAGATCG-3'/5'- CGATCTCTCTTTCTTTTTAGC-3' double stranded DNA assessed as melting temperature at 1.5 uM in sodium phosphate buffer at pH 7 by UV spectrophotometric analysis. The gist of the method: as §1

Among the data in ChEMBL document CHEMBL1949561, “Synthesis and triplex-forming ability of oligonucleotides bearing 1-substituted 1H-1,2,3-triazole nucleobases” (Bioorg Med Chem, 2011) are Tm values, retold here.

For `Cc1cn([C@H]2C[C@H](OP(=O)(O)OC[C@H]3O[C@@H](n4cc(C)c(=O)[nH]c4=O)C[C@@H]3OP(=O)(O)OC[C@H]3O[C@@H](n4cc(C)c(N)nc4=O)C[C@@H]3OP(=O)(O)OC[C@H]3O[C@@H](n4cc(C)c(=O)[nH]c4=O)C[C@@H]3OP(=O)(O)OC[C@H]3O[C@@H](n4cc(C)c(N)nc4=O)C[C@@H]3OP(=O)(O)OC[C@H]3O[C@@H](n4cc(C)c(=O)[nH]c4=O)C[C@@H]3OP(=O)(O)OC[C@H]3O[C@@H](c4cn(-c5cccc(O)c5)nn4)C[C@@H]3OP(=O)(O)OC[C@H]3O[C@@H](n4cc(C)c(=O)[nH]c4=O)C[C@@H]3OP(=O)(O)OC[C@H]3O[C@@H](n4cc(C)c(N)nc4=O)C[C@@H]3OP(=O)(O)OC[C@H]3O[C@@H](n4cc(C)c(=O)[nH]c4=O)C[C@@H]3OP(=O)(O)OC[C@H]3O[C@@H](n4cc(C)c(=O)[nH]c4=O)C[C@@H]3OP(=O)(O)OC[C@H]3O[C@@H](n4cc(C)c(=O)[nH]c4=O)C[C@@H]3OP(=O)(O)OC[C@H]3O[C@@H](n4cc(C)c(=O)[nH]c4=O)C[C@@H]3OP(=O)(O)OC[C@H]3O[C@@H](n4cc(C)c(=O)[nH]c4=O)C[C@@H]3O)[C@@H](COP(=O)(O)O[C@H]3C[C@H](n4cc(C)c(=O)[nH]c4=O)O[C@@H]3CO)O2)c(=O)nc1N`, the Tm was less than 10 °C in the experiment on Nucleic Acid [1], 21 °C in the experiment on Nucleic Acid [2], 14 °C with Nucleic Acid [3] and less than 10 °C in the experiment with Nucleic Acid [4].
For `Cc1cn([C@H]2C[C@H](OP(=O)(O)OC[C@H]3O[C@@H](n4cc(C)c(=O)[nH]c4=O)C[C@@H]3OP(=O)(O)OC[C@H]3O[C@@H](n4cc(C)c(N)nc4=O)C[C@@H]3OP(=O)(O)OC[C@H]3O[C@@H](n4cc(C)c(=O)[nH]c4=O)C[C@@H]3OP(=O)(O)OC[C@H]3O[C@@H](n4cc(C)c(N)nc4=O)C[C@@H]3OP(=O)(O)OC[C@H]3O[C@@H](n4cc(C)c(=O)[nH]c4=O)C[C@@H]3OP(=O)(O)OC[C@H]3O[C@@H](c4cn(-c5cccc(CO)c5)nn4)C[C@@H]3OP(=O)(O)OC[C@H]3O[C@@H](n4cc(C)c(=O)[nH]c4=O)C[C@@H]3OP(=O)(O)OC[C@H]3O[C@@H](n4cc(C)c(N)nc4=O)C[C@@H]3OP(=O)(O)OC[C@H]3O[C@@H](n4cc(C)c(=O)[nH]c4=O)C[C@@H]3OP(=O)(O)OC[C@H]3O[C@@H](n4cc(C)c(=O)[nH]c4=O)C[C@@H]3OP(=O)(O)OC[C@H]3O[C@@H](n4cc(C)c(=O)[nH]c4=O)C[C@@H]3OP(=O)(O)OC[C@H]3O[C@@H](n4cc(C)c(=O)[nH]c4=O)C[C@@H]3OP(=O)(O)OC[C@H]3O[C@@H](n4cc(C)c(=O)[nH]c4=O)C[C@@H]3O)[C@@H](COP(=O)(O)O[C@H]3C[C@H](n4cc(C)c(=O)[nH]c4=O)O[C@@H]3CO)O2)c(=O)nc1N`, the Tm with Nucleic Acid [1] was less than 10 °C; in the experiment on Nucleic Acid [2] it was 23 °C; with Nucleic Acid [3], 14 °C; in the experiment with Nucleic Acid [4] it was less than 10 °C.
For `Cc1cn([C@H]2C[C@H](OP(=O)(O)OC[C@H]3O[C@@H](n4cc(C)c(=O)[nH]c4=O)C[C@@H]3OP(=O)(O)OC[C@H]3O[C@@H](n4cc(C)c(N)nc4=O)C[C@@H]3OP(=O)(O)OC[C@H]3O[C@@H](n4cc(C)c(=O)[nH]c4=O)C[C@@H]3OP(=O)(O)OC[C@H]3O[C@@H](n4cc(C)c(N)nc4=O)C[C@@H]3OP(=O)(O)OC[C@H]3O[C@@H](n4cc(C)c(=O)[nH]c4=O)C[C@@H]3OP(=O)(O)OC[C@H]3O[C@@H](c4cn(-c5ccc(CO)cc5)nn4)C[C@@H]3OP(=O)(O)OC[C@H]3O[C@@H](n4cc(C)c(=O)[nH]c4=O)C[C@@H]3OP(=O)(O)OC[C@H]3O[C@@H](n4cc(C)c(N)nc4=O)C[C@@H]3OP(=O)(O)OC[C@H]3O[C@@H](n4cc(C)c(=O)[nH]c4=O)C[C@@H]3OP(=O)(O)OC[C@H]3O[C@@H](n4cc(C)c(=O)[nH]c4=O)C[C@@H]3OP(=O)(O)OC[C@H]3O[C@@H](n4cc(C)c(=O)[nH]c4=O)C[C@@H]3OP(=O)(O)OC[C@H]3O[C@@H](n4cc(C)c(=O)[nH]c4=O)C[C@@H]3OP(=O)(O)OC[C@H]3O[C@@H](n4cc(C)c(=O)[nH]c4=O)C[C@@H]3O)[C@@H](COP(=O)(O)O[C@H]3C[C@H](n4cc(C)c(=O)[nH]c4=O)O[C@@H]3CO)O2)c(=O)nc1N`, the Tm was less than 10 °C in the experiment on Nucleic Acid [1], 24 °C in the experiment with Nucleic Acid [2], 16 °C with Nucleic Acid [3] and less than 10 °C with Nucleic Acid [4].
